ChEMBL document CHEMBL3091368, “Structure-based design, synthesis, and evaluation of imidazo[1,2-b]pyridazine and imidazo[1,2-a]pyridine derivatives as novel dual c-Met and VEGFR2 kinase inhibitors” (Bioorg Med Chem, 2013)
In brackets after ≈: the same amount, converted by molar mass.

Legend:
[1] = Kinetic solubility of the compound in second fluid of disintegration test of Japanese pharmacopoeia containing bile acid at pH 6.8 by HPLC analysis; assay type: physicochemical; details: read-out: Kinetic_solubility
How it was run: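 Kinetic solubility in JP second disintegration fluid with bile acid. Compound DMSO solutions added in small volumes to the aqueous buffer and incubated. Precipitate removed by filter-plate filtration, and dissolved compound in the filtrate quantified by HPLC.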

[2] = Clearance in mouse liver microsomes at 1 umol/L by HPLC analysis; assay type: ADME, Microsome; details: read-out: CLH
How it was run: (§1)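 Hepatic microsomes at 0.2 mg protein/mL in 50 mmol/L potassium phosphate, pH 7.4, with test compound at 1 µmol/L, incubated at 37 °C. Started by adding an NADPH-generating system (MgCl₂, glucose-6-phosphate, β-NADP⁺, G6P dehydrogenase). Stopped with an equal volume of acetonitrile. Parent compound loss measured by HPLC-UV or LC/MS/MS.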

[3] = Clearance in human liver microsomes at 1 umol/L by HPLC analysis; assay type: ADME; details: read-out: CLH; how it was run: as §1

| Compound | solubility kinetic [1] [µg/mL] | microsomal CLint at 1 µM [2] [µL/min/mg] | microsomal CLint at 1 µM [3] [µL/min/mg] |
| --- | --- | --- | --- |
| Cc1ccc(C(=O)Nc2ccc(Oc3ccc4nc(NC(=O)C5CC5)cn4c3)c(F)c2)c(=O)n1-c1ccccc1.Cl | > 110 | 10 | 6 |
| Cc1ccc(C(=O)Nc2ccc(Oc3ccc4nc(NC(=O)C5CC5)cn4n3)c(F)c2)c(=O)n1-c1ccccc1 | > 140 | 8 | 11 |

Continued, values first:

| solubility kinetic [1] [µg/mL] | microsomal CLint at 1 µM [2] [µL/min/mg] | microsomal CLint at 1 µM [3] [µL/min/mg] | Compound |
| --- | --- | --- | --- |
| 92 (≈ 171 µM) | – | – | Cc1ccc(C(=O)Nc2ccc(Oc3ccc4nc(NC(=O)C5CC5)cn4c3)c(F)c2)c(=O)n1-c1ccccc1 |
| 4.7 (≈ 8.98 µM) | 15 | 5 | O=C(Nc1ccc(Oc2ccc3nc(NC(=O)C4CC4)cn3c2)c(F)c1)c1cccn(-c2ccccc2)c1=O |
| 3.2 (≈ 6.1 µM) | 11 | 3 | O=C(Nc1ccc(Oc2ccc3nc(NC(=O)C4CC4)cn3n2)c(F)c1)c1cccn(-c2ccccc2)c1=O |
